Source: PubChem
Fh CTSL1 inh: cathepsin L1 inhibition, PFM18AAP counter-screen; inhibition, % at 5.96 µM; recombinant F. hepatica cathepsin L1, Z-Leu-Arg-MCA fluorescence; AID 1906; 300,000 compounds, 0.49% hits;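 active means inhibition above the mean of all tested compounds plus 3 SD, set per screening campaign, cut at about 17% in these data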;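 further: 0% = plate median of test compound wells and 100% = 1 µM Z-Phe-Ala-diazomethylketone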
UCH37 DUB inh: human UCH37 deubiquitinating enzyme inhibition; Q9Y5K5; purified proteasome/UCH37, Ub-AMC cleavage fluorescence; inhibition, % (test concentration not listed); 330,000 compounds, 0.33% hits; AID 588478;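 active means mean inhibition over replicate wells above about 20%, limit read from the data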;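 further: 0% = compound-free wells with enzyme and 100% = wells lacking proteasome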
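Assay system: Proteasome-bound UCH37. Buffer or medium: pH 7.4 Tris-HCl (50 mM) with ovalbumin, ATP-MgCl2, DTT. Incubation: 30 min preincubation with enzyme, 25 min cleavage at room temperature. Measured by: fluorescence, ex 355 nm, em 460 nm. Read-out basis: percent inhibition. Control set: wells without proteasome as full block, compound-free enzyme plus substrate as uninhibited.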
TDP2 absorb: TDP2 (human) inhibition, absorbance primary screen; inhibition, % at 12.8 µM; 370,000 compounds, 0.34% hits; O95551; AID 720702; recombinant TDP2, T5PNP hydrolysis, p-nitrophenol absorbance 415 nm;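 active means inhibition above the mean of all tested compounds plus 3 SD, set per campaign, cut at about 25% in these data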;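 further: 0% = DMSO with enzyme and 100% = buffer with substrate but no TDP2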
Target sequence (O95551 whole entry, looked up): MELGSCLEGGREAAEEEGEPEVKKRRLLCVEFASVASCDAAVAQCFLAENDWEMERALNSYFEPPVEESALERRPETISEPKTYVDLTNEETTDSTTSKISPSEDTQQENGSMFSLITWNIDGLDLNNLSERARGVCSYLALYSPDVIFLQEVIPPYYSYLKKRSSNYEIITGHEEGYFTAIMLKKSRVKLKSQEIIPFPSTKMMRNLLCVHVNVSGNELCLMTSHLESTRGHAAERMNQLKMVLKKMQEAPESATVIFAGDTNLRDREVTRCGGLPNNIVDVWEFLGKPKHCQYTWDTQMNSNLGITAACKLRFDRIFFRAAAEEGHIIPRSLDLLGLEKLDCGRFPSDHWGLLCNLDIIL
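Incubation: 2 h at 37 °C; Test system: recombinant human TDP2; Quantity: enzyme 120 nM; Read-out basis: percent inhibition; Medium: 50 mM Tris-HCl pH 7.5 with Mg2+, KCl, DTT, BSA; Repeats: single replicate; Compound: 12.8 µM single point, 1% DMSO; Signal: epi absorbance; Reagent: 5 mM T5PNP chromogenic substrate; Benchmarks: no-enzyme high, DMSO-plus-enzyme low.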
PAD4 FP inh: PAD4 (human) enzyme inhibition; Q9UM07; recombinant PAD4, RCA probe fluorescence polarization; inhibition, % at 6.36 µM; 330,000 compounds, 0.41% hits;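 active means percent inhibition above a cutoff equal to the mean of all tested compounds plus 3 SD, cut at about 15% in these data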;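 further: 0% = PAD4 with RCA probe and DMSO and 100% = probe without PAD4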
HKDC1 inhibitor: blocks human hexokinase HKDC1 activity. Q2TB90. AID 493160. recombinant HKDC1, G6PDH/diaphorase resazurin coupled fluorescence. inhibition, % at 20 µM. 340,000 compounds, 0.16% hits;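 active means inhibition above about 35% when tested at 20 µM, limit read from the data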;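 further: plate controls were DMSO wells with enzyme for no effect and DMSO wells lacking enzyme for full effect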
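Test system: HK5 enzyme. Quantity: 5 µg/mL HK5 final. Reagent: glucose and ATP substrates. Schedule: 90 min reaction incubation at room temperature, dark. Technique: resazurin-to-resorufin fluorescence via G6PDH and diaphorase coupling, 525/613 nm. Control set: DMSO wells with and without enzyme mix.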
GSTO1 counter: counter-screen for RBBP9 inhibitors: inhibitors of human GSTO1 | 300,000 compounds, 1.1% hits | recombinant GSTO1, activity-based probe fluorescence polarization | inhibition, % at 5.96 µM;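 active means inhibition above the campaign mean inhibition plus 3 SD, cut at about 35% in these data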;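 further: 0% = GSTO1-1 with DMSO and 100% = wells lacking GSTO1-1 enzyme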
Target sequence (P78417 whole entry, looked up): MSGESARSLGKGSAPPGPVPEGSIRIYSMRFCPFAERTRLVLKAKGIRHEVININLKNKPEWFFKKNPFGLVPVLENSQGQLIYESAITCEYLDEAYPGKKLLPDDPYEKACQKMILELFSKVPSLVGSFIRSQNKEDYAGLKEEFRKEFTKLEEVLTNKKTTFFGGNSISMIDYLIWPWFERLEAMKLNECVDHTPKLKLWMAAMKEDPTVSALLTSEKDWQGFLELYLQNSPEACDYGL
GSTO1 confirm: confirmation of human GSTO1 inhibitors. 2,400 compounds, 54% hits. inhibition, % at 5.96 µM. shares compounds with GSTO1 counter. recombinant GSTO1, probe fluorescence polarization;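 active means inhibition above the primary screen's cutoff, its mean inhibition plus 3 SD, cut at about 35% in these data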;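 further: loss of polarization as inhibitors block binding of rhodamine sulfonate ester activity probe; 0% = GSTO1 with DMSO and 100% = wells lacking GSTO1 enzyme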
GSTO1 ABPP inh: blocks recombinant human glutathione S-transferase omega 1; recombinant GSTO1, gel ABPP SE-Rh probe fluorescence; 130 compounds, 30% hits; shares compounds with GSTO1 counter; inhibition, % at 1 µM; AID 463110;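 active means inhibition of the enzyme GSTO1 above about 75%, limit read from the data; inactive means inhibition below that limit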
PAD4 FP conf: confirmation of human PAD4 inhibitors; recombinant PAD4, RCA probe fluorescence polarization; inhibition, % at 6.36 µM; 1,200 compounds, 28% hits; shares compounds with PAD4 FP inh;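 active means mean inhibition across replicates above the hit cutoff set by the earlier primary screen, cut at about 15% in these data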;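 further: inhibitors block active-site labeling by the probe so polarization falls; 0% = PAD4 with probe and DMSO and 100% = probe without PAD4 enzyme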
* marks the source's active call; other numbers are inactive results; i = inactive; . = no result shown. Most compounds without a hit are left out; they make up all but 1.6% or so of the library.

SMILES | Fh CTSL1 inh | UCH37 DUB inh | TDP2 absorb | PAD4 FP inh | HKDC1 inhibitor | GSTO1 counter | GSTO1 confirm | others
O=C(Cn1cncn1)NN=Cc1ccccc1Cl | . | 1 | . | . | . | . | .
Nc1cc2nc3ccccc3oc-2cc1=O | 4 | 16 | 13 | 28* | 26 | 68* | 50* | PAD4 FP conf=-1
O=C1N/C(=C\c2ccc(O)cc2)C(=O)c2ccccc21 | 108* | 87* | . | 30* | 6 | 75* | 79* | PAD4 FP conf=-3
O=C(Cc1ccccc1Cl)NN=Cc1cccnc1 | . | -1 | . | . | . | . | .
C(/C=C/c1ccccc1)=NNc1nc2ccccc2[nH]1 | . | -7 | . | . | . | . | .
CC(=NNC(=O)CCCNc1ccccc1)c1ccncc1 | . | 0 | . | . | . | . | .
CC(=O)c1c2c3c(c(Br)ccc3n(C)c1=O)C(=O)c1ccccc1-2 | 14 | . | -3 | 20* | 4 | 48* | 28 | PAD4 FP conf=8
CCN(CC)c1ccc(N=Cc2c(C)[nH]c3ccccc23)cc1 | 0 | 6 | 8 | 25* | 15 | 56* | 5 | PAD4 FP conf=3
COc1cc(C=Nn2c(-c3ccccc3)n[nH]c2=S)ccc1O | . | 6 | . | . | . | . | .
CC(=O)Oc1ccc(/C=C2/C(=O)N(c3ccccc3)N=C2C)cc1 | -4 | . | 71* | 54* | 1 | 52* | 14 | PAD4 FP conf=0
CN(N=Cc1ccc(N(C)C)cc1)C1=NS(=O)(=O)c2ccccc21 | . | 0 | . | . | . | . | .
O=C1C=C(Nc2cccc3cccnc23)c2ccccc2C1=O | 20* | . | 19 | 34* | 29 | 77* | 58* | PAD4 FP conf=54*
CC(=O)NN1C(=O)/C(=C\c2ccc(Br)o2)SC1=S | -1 | 7 | 5 | -33 | 0 | 69* | 79*
COc1ccc2c(c1)c(C(=O)NN=Cc1cn(C)c3ccccc13)c(C)n2C | . | 9 | . | . | . | . | .
CN(O)/C=c1/ccc2c(n1)C(=O)C=CC=2 | 0 | 8 | -3 | -9 | 11 | 64* | 21
Cc1oc2c(O)c(O)ccc2c(=O)c1-c1ccccc1 | 6 | 7 | -1 | 3 | 6 | 22 | .
CC1(C)CC(=O)C(C=Nc2ccc(O)cc2)=C(O)C1 | 0 | 11 | 2 | 0 | -9 | 38* | 4
COc1cccc2c1C(=O)c1c(O)c3c(c(O)c1C2=O)C[C@@](O)(C(=O)CO)C[C@@H]3O[C@H]1C[C@H](N)[C@H](O)[C@H](C)O1 | 0 | 5 | 6 | 58* | 9 | 45* | 32 | PAD4 FP conf=68*
Nc1cc2nsnc2cc1Br | 114* | . | 92* | 78* | -4 | 92* | 91* | PAD4 FP conf=53*
O=C(CNC(=O)c1cccc(F)c1)NN=Cc1ccc(O)c([N+](=O)[O-])c1 | . | 17 | . | . | . | . | .
CC(C)c1c(C(=O)NN=C2CCc3ccccc32)nnn1-c1nonc1N | . | -33 | . | . | . | . | .
COCCNC(=O)C(c1ccc(OC)cc1)N(C(=O)Cn1nnc2ccccc21)c1cccnc1 (centres undefined) | -3 | -1 | -9 | -7 | -10 | -7 | .
CN1CCN(C2=C(Cl)C(=O)N(C3CCCCC3)C2=O)CC1 | 3 | 7 | -14 | -2 | 4 | 0 | .
CN(C)c1ccc(NC(=O)Oc2ccccc2)cc1 | 5 | -1 | 10 | 17* | 1 | 39* | 7 | PAD4 FP conf=-2
Cc1ccc(N(CC2CO2)S(=O)(=O)c2ccc([N+](=O)[O-])cc2)cc1 (centres undefined) | 5 | . | 2 | 2 | -2 | 88* | 85* | GSTO1 ABPP inh=45
SMILES | Fh CTSL1 inh | UCH37 DUB inh | TDP2 absorb | PAD4 FP inh | HKDC1 inhibitor | GSTO1 counter | GSTO1 confirm | others
O=C1CCCC/C1=C\Nc1ccc(O)cc1 | -5 | 14 | 4 | 43* | 13 | 42* | 6 | PAD4 FP conf=5
O=C1C(Cl)=C(NCCCN2CCOCC2)C(=O)c2ccccc21 | . | 17 | 7 | . | -2 | . | .
O=C(NN=Cc1ccccc1)c1ccco1 | . | 2 | . | . | . | . | .
Cn1c(=O)c2cc(NCc3ccccc3)nnc2n(C)c1=O | 57* | 0 | 75* | 31* | -1 | 81* | 16 | PAD4 FP conf=2
COCCn1cnnc1SCC(=O)Nc1sc2c(c1C#N)CCC2 | . | -1 | 5 | -1 | -4 | . | .
O=C(N1CCc2[nH]c3ccccc3c2C1)C(F)(F)F | 106* | -46 | 4 | 58* | 6 | 88* | 7 | PAD4 FP conf=-3
C=CCOC(=O)C1=C[C@@H](c2ccc(Br)cc2)C[C@@H](OCCCCO)O1 | 5 | 4 | 4 | 0 | -2 | -1 | .
CC(=O)Nc1cccc(C(C)=NNC(N)=S)c1 | . | 5 | . | . | . | . | .
COc1cccc(N=Nc2c(=O)[nH]n3c(C)cc(C)nc23)c1 | 3 | 8 | -15 | -9 | -4 | 38* | 3
CC(=NNC(=S)NCc1ccccc1)c1ccco1 | . | 0 | . | . | . | . | .
COc1cc(/C=C2/C(=O)N(c3cccc(Br)c3)N=C2C)cc(OC)c1O | 2 | 5 | 8 | 27* | 21 | 42* | 6 | PAD4 FP conf=1
COc1ccc([N+](=O)[O-])cc1C=NNc1nc(N2CCCCC2)nc(N2CCCCC2)n1 | . | 5 | . | . | . | . | .
CCCCn1c(NS(=O)(=O)c2ccc(C)cc2)c(S(=O)(=O)c2ccccc2)c2nc3ccccc3nc21 | -3 | -197 | 58* | 36* | 1 | 78* | 71* | PAD4 FP conf=-7
Cc1ccc(S(=O)(=O)N(CC2CO2)c2cc(Cl)ccc2Cl)cc1 (centres undefined) | 5 | 5 | -1 | 0 | -2 | 85* | 91* | GSTO1 ABPP inh=0
CC1(OC(=O)C2CCCC2)C(=O)C=C2C=C(c3ccsc3)N(CCc3ccccn3)C=C2C1=O (centres undefined) | 2 | 5 | -4 | 19* | 24 | 49* | 5 | PAD4 FP conf=-5
O=c1[nH]nc(CNc2ccc(O)cc2)c2ccccc12 | -8 | 4 | 9 | 55* | 15 | 82* | -2 | PAD4 FP conf=3
CC(=NOC(=O)c1cccc(C)c1)c1sc(-c2ccccc2)nc1C | . | -20 | . | . | . | . | .
Cc1nnc(N/N=C/c2cc(C)n(-c3ccc(F)cc3)c2C)n1N | 1 | . | 62* | 29* | -9 | 50* | 2 | PAD4 FP conf=-1
